Compound activity (PubChem)
Phagocyt inh: blocks phagocytosis by macrophages; actives 0.07% (n = 110,000); inhibition, % at 5 µM; AID 1029; J774A.1 macrophage IgG-bead phagocytosis, imaging;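 active = inhibition above the mean of the plate negative controls plus 5 SD, cut at about 13% in these data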;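 note: phagocytic index as fraction of beads internalized from green versus red external bead signal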
RAM inhibit: inhibitors of the yeast RAM network | S. cerevisiae dse1pr::URA3 reporter, 5-FOA growth OD615, 2 d; analog-sensitive cbk1-as2 kinase mutant strain | inhibition, % at 50 µM | actives 1.8% (n = 190,000) | AID 868;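 active = inhibition above a set limit, 3 SD over mean compound inhibition, cut at about 8.4% in these data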;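 note: inhibition rescues growth on 5-FOA so higher OD means more RAM inhibition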
Yeast life ext: yeast lifespan extension. actives 0.68% (n = 130,000). inhibition of the nicotinamide effect, % at 10 µM. S. cerevisiae growth with nicotinamide, OD615; deaD strain in restrictive glucose medium;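 active = inhibition above a set limit, placed 3 SD over the median of all compounds, cut at about 26% in these data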
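Assay system: engineered S. cerevisiae DeaD replicative-lifespan strain, galactose-grown log-phase cells; medium: restrictive CSMM-D dextrose medium; also added: nicotinamide, 1.5 mM, co-present with compound; schedule: 48 h compound exposure at 30 °C, humidified; detection: absorbance at 615 nm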
Yeast growth inh: chemicals that inhibit yeast BB579 growth in restrictive medium (lifespan-shortening candidates); actives 0.51% (n = 140,000); inhibition, % at 10 µM; S. cerevisiae BB579 growth, OD615, 48 h;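 active = inhibition above a set limit, 3 SD over the mean compound inhibition, cut at about 44% in these data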
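test system = yeast BB579 (DeaD) | buffer or medium = restrictive CSMM-D medium | doses = single compound dose of 10 µM, 0.25% DMSO final | times = 4 h preincubation and 48 h exposure at 30 °C | technique = culture absorbance at 615 nm | benchmarks = amphotericin B 10 µg/mL, positive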
Hits are given with their value; – = inactive; · = no result shown; [ ] = another dose, or the depositor's remark. Rows were chosen to be rich in hits. Some 2.7% of all compounds tested hit in one or more screens of this group.

SMILES	Phagocyt inh	RAM inhibit	Yeast life ext	Yeast growth inh
Fc1ccc(-n2nnc(-c3ccnc4ccccc34)n2)cc1	·	–	·	·
O=C(OCC#CCSc1nnc(-c2ccncc2)o1)c1cccs1	–	–	–	–
CN1CCN(S(=O)(=O)c2cc([N+](=O)[O-])ccc2Cl)CC1	·	–	·	·
COc1ccc(CNC(=O)c2ccccc2C(=O)O)cc1	–	–	–	–
CN(C)/C=C(/C(=O)c1ccc(Cl)cc1)n1cncn1	·	–	·	·
Cc1c(C(=O)Nc2ccc(-c3nnc4n3CCCCC4)cc2)oc2ccc(Br)cc12	·	–	–	–
Cc1ccccc1OCCn1nc(C(=O)O)c2ccccc2c1=O	–	–	–	–
CCOC(=O)c1c(NC(=O)CSc2nnnn2CC)sc(C)c1C	–	8.9	–	–
O=C(N/N=C/c1cccc(F)c1)c1c(O)c2ccccc2[nH]c1=O	–	–	51.6	–
C=C(CCC(=O)c1ccccc1)C(=O)c1ccccc1	–	–	30.6	–
O=C(NCC(=O)N(c1ccccc1)C(C(=O)NC1CCCCC1)c1cccnc1)c1cccs1 (configuration not stated)	·	–	·	·
Cc1cc(C(=O)CN2C(=O)NC(C)(CC(C)C)C2=O)c(C)n1-c1ccc2c(c1)OCO2 (configuration not stated)	–	–	65	–
Cc1cc(C)c(S(=O)(=O)c2ccccc2)c(OC(=O)c2cc(F)c(F)cc2Cl)n1	–	–	43.4	–
O=C(O)c1cc2ccc3ccccc3c2oc1=O	·	–	·	64
CN1CCN(C(=O)c2ccc(-n3cccc3)cc2)CC1	·	–	–	–
c1ccc(C2Oc3ccccc3C3CC(c4cccs4)=NN32)cc1 (configuration not stated)	–	–	–	–
C=CCN(CC=C)c1ccc(N2C(=O)C3CCCCC3C2=O)cc1[N+](=O)[O-] (configuration not stated)	·	9.0	·	·
CCCCn1ccnc1C(=O)c1cc(S(=O)(=O)N2CCOCC2)ccc1C	–	–	–	–
Cc1cc(C(=O)Nc2ccc3c(c2)OCCO3)c(C)o1	–	–	–	–
COc1ccc(OC)c(Nc2nc(-c3ccccc3O)nc3ccccc23)c1	·	9.7	·	·
NC(=O)c1nsc(C(=O)N(CCc2ccccc2)C(C(=O)NC2CCCC2)c2ccco2)c1N (configuration not stated)	–	8.7	–	–
CCc1c(C)nc2c(OC)cccc2c1SCCC(=O)O	37[artifact]	–	–	–
COC(=O)c1ccc(CSc2cc(C)c3cccc(C)c3n2)o1	·	8.5	·	·
CC(=O)c1cccc(NC(=O)CN2C(=S)NC(C)(C)CC2C)c1 (configuration not stated)	·	–	·	·
COc1cccc(CN(CC2CCCO2)S(=O)(=O)c2ccc(S(=O)(=O)NCC3CCCO3)cc2)c1OC (configuration not stated)	–	–	–	–
SMILES	Phagocyt inh	RAM inhibit	Yeast life ext	Yeast growth inh
O=C(NCCN1C(=O)S/C(=C/c2ccccc2)C1=O)C1CCCN1C(=O)c1cccs1 (configuration not stated)	–	9.5	–	–
Cc1cccnc1NC(=S)Nc1ccc(Br)cc1Cl	·	8.5	·	·
CCOc1cc(S(=O)(=O)n2cc(-c3ccc(F)cc3)c(N)n2)cc(OCC)c1OCC	–	9.0	–	–
O=C(c1ccc(Cl)cc1)n1c(NCc2ccccc2)n[nH]c1=S	·	–	·	·
CCS(=O)(=O)n1nc(-c2ccc(Cl)cc2)nc1SCc1ccccc1	·	–	·	74.7
O=C(NCc1ccccc1)C(=O)Nc1nccs1	·	–	·	·
Cc1cccc(C(=O)c2cnc3ccccc3c2-c2ccccc2)c1	–	9.9	–	–
CCOC(=O)c1sc(NC(=O)c2cccnc2)c(C#N)c1C	–	–	28.6	–
C/C(CCc1oc2ccc(Br)cc2c1-c1ccc(C)o1)=N/O	–	11	–	–
COc1ccc(N(C(=O)CCl)C(C(=O)NCCc2ccccc2)c2cccs2)cc1Cl (configuration not stated)	–	–	–	–
CC(C)C(C)NC(=O)COC(=O)c1cc(S(=O)(=O)N(C)C)ccc1N1CCCC1 (configuration not stated)	·	–	·	·
CC(=O)N1CCC(N(CCN2CCOCC2)C(=S)Nc2ccccc2C)CC1	–	–	–	–
CCC(=O)NC(/C=C/c1ccccc1)c1cc([N+](=O)[O-])c2cccnc2c1O (configuration not stated)	–	10.7	–	–
Cc1ccc(S(=O)(=O)c2nnn(-c3cccc(F)c3)c2N)cc1	·	–	·	·
O=[N+]([O-])c1ccc(-c2cnc(SCc3ccccc3Cl)[nH]2)cc1	–	–	–	–
